Reference: ChEMBL document CHEMBL5032501, “Total Synthesis and Antimalarial Activity of 2-(p-Hydroxybenzyl)-prodigiosins, Isoheptylprodigiosin, and Geometric Isomers of Tambjamine MYP1 Isolated from Marine Bacteria” (J Med Chem, 2021)

system: Plasmodium yoelii; assay: Antimalarial activity against blood stage Plasmodium yoelii infected in CF1 mouse assessed as reduction in parasitemia administered orally once daily for 4 days and measured for 28 days by Giemsa staining based microscopic analysis; type: functional; details: po, 96 h, time 4 day
In short: (§1)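 Female CF1 mice, 7–8 weeks old, about 30 g, n = 4 per group. Dosed orally in PEG-400, 5 or 25 mg/kg once daily for 4 days, starting the day after inoculation. Giemsa-stained tail-vein blood films read the day after the last dose, then weekly to day 28. Parasitemia taken relative to vehicle controls.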

Row | Compound | ED50 [mg/kg/day] | ED90 [mg/kg/day]
1 | CCCCCCCc1cc(/C=C2\N=C(c3ccc[nH]3)C=C2OC)[nH]c1C.Cl | 2.6 | 9.2
2 | CCCCCc1cc(/C=C2\N=C(c3ccc[nH]3)C=C2OC)[nH]c1C.Cl | 3.7 | 17
3 | COC1=CC(c2ccc[nH]2)=N/C1=C\c1cc(CCCCC(C)C)c(C)[nH]1.Cl | 2.7 | 5.9
4 | CCCCCCc1cc(/C=C2\N=C(c3ccc[nH]3)C=C2OC)[nH]c1C.Cl | 1.5 | 4.8
5 | CCCCc1cc(/C=C2\N=C(c3ccc[nH]3)C=C2OC)[nH]c1C.Cl | 2.5 | 8.5
6 | CCCCCc1cc(/C=C2\N=C(c3ccc(Cc4ccc(OC)cc4)[nH]3)C=C2OC)[nH]c1C.Cl | 3.6 | 18
7 | COC1=CC2=N/C1=C\NCC/C=C/CCCCCCCCc1ccc2[nH]1.Cl | 15 | 16

system: not listed separately; assay: Toxicity in CF-1 mouse infected with blood stage Plasmodium yoelii assessed as reduction in body weight at 5 to 25 mg/kg, po administered once daily for 4 days and measured for 28 days; type: organism-based; details: in vivo, 96 h, dose 5-25 mg/kg, time 4 day
In short: (§2)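 CF1 mice infected with P. yoelii and given oral doses of 5 or 25 mg/kg in PEG-400 once daily for 4 days. Checked daily for mortality, morbidity and signs of toxicity. Body weight, grooming, posture and locomotion monitored over the study, to day 28. Compared with the vehicle control group.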

Row | Compound | Activity
8 | CCCCCCCc1cc(/C=C2\N=C(c3ccc[nH]3)C=C2OC)[nH]c1C.Cl | Non-Toxic
9 | CCCCCc1cc(/C=C2\N=C(c3ccc[nH]3)C=C2OC)[nH]c1C.Cl | Non-Toxic
10 | COC1=CC(c2ccc[nH]2)=N/C1=C\c1cc(CCCCC(C)C)c(C)[nH]1.Cl | Non-Toxic
11 | CCCCCCc1cc(/C=C2\N=C(c3ccc[nH]3)C=C2OC)[nH]c1C.Cl | Non-Toxic
12 | CCCCc1cc(/C=C2\N=C(c3ccc[nH]3)C=C2OC)[nH]c1C.Cl | Non-Toxic
13 | CCCCCc1cc(/C=C2\N=C(c3ccc(Cc4ccc(OC)cc4)[nH]3)C=C2OC)[nH]c1C.Cl | Non-Toxic
14 | COC1=CC2=N/C1=C\NCC/C=C/CCCCCCCCc1ccc2[nH]1.Cl | Non-Toxic

system: not listed separately; assay: Toxicity in CF-1 mouse infected with blood stage Plasmodium yoelii assessed as behavioral changes at 5 to 25 mg/kg, po administered once daily for 4 days and measured for 28 days; type: organism-based; details: in vivo, 96 h, dose 5-25 mg/kg, time 4 day; in short: as §2

Row | Compound | Activity
15 | CCCCCCCc1cc(/C=C2\N=C(c3ccc[nH]3)C=C2OC)[nH]c1C.Cl | Non-Toxic
16 | CCCCCc1cc(/C=C2\N=C(c3ccc[nH]3)C=C2OC)[nH]c1C.Cl | Non-Toxic
17 | COC1=CC(c2ccc[nH]2)=N/C1=C\c1cc(CCCCC(C)C)c(C)[nH]1.Cl | Non-Toxic
18 | CCCCCCc1cc(/C=C2\N=C(c3ccc[nH]3)C=C2OC)[nH]c1C.Cl | Non-Toxic
19 | CCCCc1cc(/C=C2\N=C(c3ccc[nH]3)C=C2OC)[nH]c1C.Cl | Non-Toxic
20 | CCCCCc1cc(/C=C2\N=C(c3ccc(Cc4ccc(OC)cc4)[nH]3)C=C2OC)[nH]c1C.Cl | Non-Toxic
21 | COC1=CC2=N/C1=C\NCC/C=C/CCCCCCCCc1ccc2[nH]1.Cl | Non-Toxic

system: not listed separately; assay: Therapeutic index, ratio of IC50 for cytotoxicity against human HepG2 cells to IC50 for antiplasmodial activity against asexual blood stage of chloroquine-sensitive Plasmodium falciparum D6 infected in human erythrocytes; details: not given

Row | Compound | selectivity ratio
22 | CCCCCCCc1cc(/C=C2\N=C(c3ccc[nH]3)C=C2OC)[nH]c1C.Cl | 320
23 | CCCCCc1cc(/C=C2\N=C(c3ccc[nH]3)C=C2OC)[nH]c1C.Cl | 134
24 | COC1=CC(c2ccc[nH]2)=N/C1=C\c1cc(CCCCC(C)C)c(C)[nH]1.Cl | 363
25 | CCCCCCc1cc(/C=C2\N=C(c3ccc[nH]3)C=C2OC)[nH]c1C.Cl | 410
26 | CCCCc1cc(/C=C2\N=C(c3ccc[nH]3)C=C2OC)[nH]c1C.Cl | 301
27 | CCCCCc1cc(/C=C2\N=C(c3ccc(Cc4ccc(OC)cc4)[nH]3)C=C2OC)[nH]c1C.Cl | 1100
28 | COC1=CC2=N/C1=C\NCC/C=C/CCCCCCCCc1ccc2[nH]1.Cl | 1340

system: Plasmodium falciparum; assay: Antiplasmodial activity against asexual blood stage of multidrug-resistant Plasmodium falciparum Dd2 infected in human erythrocytes assessed as reduction in parasite growth incubated for 72 hrs by SYBR green 1 staining based assay; type: functional, organism-based; details: Dd2, Erythrocyte
In short: (§3)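 P. falciparum grown in human erythrocytes at 2% hematocrit in RPMI 1640 with 0.5% Albumax II, hypoxanthine and gentamicin. Assay run at 0.2% parasitemia, 2% hematocrit, triplicate, 72 h at 37 °C under low oxygen. Starting range 2.5–2500 nM, adjusted as needed. SYBR Green I lysis buffer added for 1 h in the dark, fluorescence read at ex 497/em 520 nm. IC50 by nonlinear regression against drug-free controls.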

Row | Compound | IC50 [nM]
29 | CCCCCCCc1cc(/C=C2\N=C(c3ccc[nH]3)C=C2OC)[nH]c1C.Cl | 4.5
30 | CCCCCc1cc(/C=C2\N=C(c3ccc[nH]3)C=C2OC)[nH]c1C.Cl | 7.3
31 | COC1=CC(c2ccc[nH]2)=N/C1=C\c1cc(CCCCC(C)C)c(C)[nH]1.Cl | 2.1
32 | CCCCCCc1cc(/C=C2\N=C(c3ccc[nH]3)C=C2OC)[nH]c1C.Cl | 3.4
33 | CCCCc1cc(/C=C2\N=C(c3ccc[nH]3)C=C2OC)[nH]c1C.Cl | 5.6
34 | CCCCCc1cc(/C=C2\N=C(c3ccc(Cc4ccc(OC)cc4)[nH]3)C=C2OC)[nH]c1C.Cl | 3.2
35 | COC1=CC2=N/C1=C\NCC/C=C/CCCCCCCCc1ccc2[nH]1.Cl | 16

system: Plasmodium yoelii; assay: Antimalarial activity against blood stage Plasmodium yoelii infected in CF1 mouse assessed as reduction in parasitemia at 25 mg/kg, po administered once daily for 4 days and measured on day 5 by Giemsa staining based microscopic analysis relative to control; type: functional; design: scale not given: the % may be the effect or the level left; details: time 4 day
In short: as §1, with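 “group. Infected iv with 2.5 × 104 P. yoelii (Kenya strain) parasitized erythrocytes from a donor mouse.” for “group.”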

Row | Compound | Activity [%]
36 | CCCCCCCc1cc(/C=C2\N=C(c3ccc[nH]3)C=C2OC)[nH]c1C.Cl | 100
37 | CCCCCc1cc(/C=C2\N=C(c3ccc[nH]3)C=C2OC)[nH]c1C.Cl | 100
38 | COC1=CC(c2ccc[nH]2)=N/C1=C\c1cc(CCCCC(C)C)c(C)[nH]1.Cl | 100
39 | CCCCCCc1cc(/C=C2\N=C(c3ccc[nH]3)C=C2OC)[nH]c1C.Cl | 100
40 | CCCCc1cc(/C=C2\N=C(c3ccc[nH]3)C=C2OC)[nH]c1C.Cl | 100
41 | CCCCCc1cc(/C=C2\N=C(c3ccc(Cc4ccc(OC)cc4)[nH]3)C=C2OC)[nH]c1C.Cl | 100
42 | COC1=CC2=N/C1=C\NCC/C=C/CCCCCCCCc1ccc2[nH]1.Cl | 100

system: Plasmodium falciparum; assay: Antiplasmodial activity against asexual blood stage of multidrug-resistant Plasmodium falciparum 7G8 infected in human erythrocytes assessed as reduction in parasite growth incubated for 72 hrs by SYBR green 1 staining based assay; type: functional, organism-based; details: 7G8, Erythrocyte; in short: as §3

Row | Compound | IC50 [nM]
43 | CCCCCCCc1cc(/C=C2\N=C(c3ccc[nH]3)C=C2OC)[nH]c1C.Cl | 4.1
44 | CCCCCc1cc(/C=C2\N=C(c3ccc[nH]3)C=C2OC)[nH]c1C.Cl | 9.2
45 | COC1=CC(c2ccc[nH]2)=N/C1=C\c1cc(CCCCC(C)C)c(C)[nH]1.Cl | 2.1
46 | CCCCCCc1cc(/C=C2\N=C(c3ccc[nH]3)C=C2OC)[nH]c1C.Cl | 3.6
47 | CCCCc1cc(/C=C2\N=C(c3ccc[nH]3)C=C2OC)[nH]c1C.Cl | 8.7
48 | CCCCCc1cc(/C=C2\N=C(c3ccc(Cc4ccc(OC)cc4)[nH]3)C=C2OC)[nH]c1C.Cl | 5.6

system: Plasmodium yoelii; assay: Antimalarial activity against blood stage Plasmodium yoelii infected in CF1 mouse assessed as reduction in parasitemia at 5 mg/kg, po administered once daily for 4 days and measured on day 5 by Giemsa staining based microscopic analysis relative to control; type: functional; design: scale not given: the % may be the effect or the level left; details: time 4 day
In short: as §1, with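 “group. Infected iv with 2.5 × 104 P. yoelii (Kenya strain) parasitized erythrocytes from a donor mouse.” for “group.”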

Row | Compound | Activity [%]
49 | CCCCCCCc1cc(/C=C2\N=C(c3ccc[nH]3)C=C2OC)[nH]c1C.Cl | 89
50 | CCCCCc1cc(/C=C2\N=C(c3ccc[nH]3)C=C2OC)[nH]c1C.Cl | 63
51 | COC1=CC(c2ccc[nH]2)=N/C1=C\c1cc(CCCCC(C)C)c(C)[nH]1.Cl | 65
52 | CCCCCCc1cc(/C=C2\N=C(c3ccc[nH]3)C=C2OC)[nH]c1C.Cl | 70
53 | CCCCc1cc(/C=C2\N=C(c3ccc[nH]3)C=C2OC)[nH]c1C.Cl | 67
54 | CCCCCc1cc(/C=C2\N=C(c3ccc(Cc4ccc(OC)cc4)[nH]3)C=C2OC)[nH]c1C.Cl | 60
55 | COC1=CC2=N/C1=C\NCC/C=C/CCCCCCCCc1ccc2[nH]1.Cl | 0

system: Plasmodium falciparum; assay: Antiplasmodial activity against asexual stage of chloroquine-sensitive Plasmodium falciparum D6 infected in human erythrocytes assessed as reduction in parasite growth incubated for 72 hrs by SYBR green 1 staining based assay; type: functional, organism-based; details: D6, Erythrocyte; in short: as §3

Row | Compound | IC50 [nM]
56 | CCCCCCCc1cc(/C=C2\N=C(c3ccc[nH]3)C=C2OC)[nH]c1C.Cl | 4.2
57 | CCCCCc1cc(/C=C2\N=C(c3ccc[nH]3)C=C2OC)[nH]c1C.Cl | 8
58 | COC1=CC(c2ccc[nH]2)=N/C1=C\c1cc(CCCCC(C)C)c(C)[nH]1.Cl | 4.1
59 | CCCCCCc1cc(/C=C2\N=C(c3ccc[nH]3)C=C2OC)[nH]c1C.Cl | 5.9
60 | CCCCc1cc(/C=C2\N=C(c3ccc[nH]3)C=C2OC)[nH]c1C.Cl | 11
61 | CCCCCc1cc(/C=C2\N=C(c3ccc(Cc4ccc(OC)cc4)[nH]3)C=C2OC)[nH]c1C.Cl | 2.4
62 | COC1=CC2=N/C1=C\NCC/C=C/CCCCCCCCc1ccc2[nH]1.Cl | 22

system: HepG2; assay: Cytotoxicity against human HepG2 cells assessed as reduction in cell viability measured for 48 hrs by MTT assay; type: cell-based; details: HepG2, 48 h

Row | Compound | IC50 [nM]
63 | CCCCCCCc1cc(/C=C2\N=C(c3ccc[nH]3)C=C2OC)[nH]c1C.Cl | 1350
64 | CCCCCc1cc(/C=C2\N=C(c3ccc[nH]3)C=C2OC)[nH]c1C.Cl | 1070
65 | COC1=CC(c2ccc[nH]2)=N/C1=C\c1cc(CCCCC(C)C)c(C)[nH]1.Cl | 1490
66 | CCCCCCc1cc(/C=C2\N=C(c3ccc[nH]3)C=C2OC)[nH]c1C.Cl | 2420
67 | CCCCc1cc(/C=C2\N=C(c3ccc[nH]3)C=C2OC)[nH]c1C.Cl | 3320
68 | CCCCCc1cc(/C=C2\N=C(c3ccc(Cc4ccc(OC)cc4)[nH]3)C=C2OC)[nH]c1C.Cl | 2640
69 | COC1=CC2=N/C1=C\NCC/C=C/CCCCCCCCc1ccc2[nH]1.Cl | 29400

system: Plasmodium falciparum; assay: Antiplasmodial activity against asexual blood stage of multidrug-resistant Plasmodium falciparum TM90C2B infected in human erythrocytes assessed as reduction in parasite growth incubated for 72 hrs by SYBR green 1 staining based assay; type: functional, organism-based; details: Erythrocyte

Row | Compound | IC50 [nM]
70 | CCCCCCCc1cc(/C=C2\N=C(c3ccc[nH]3)C=C2OC)[nH]c1C.Cl | 2.5
71 | CCCCCc1cc(/C=C2\N=C(c3ccc[nH]3)C=C2OC)[nH]c1C.Cl | 8.8
72 | COC1=CC(c2ccc[nH]2)=N/C1=C\c1cc(CCCCC(C)C)c(C)[nH]1.Cl | 2.6
73 | CCCCCCc1cc(/C=C2\N=C(c3ccc[nH]3)C=C2OC)[nH]c1C.Cl | 4.6
74 | CCCCc1cc(/C=C2\N=C(c3ccc[nH]3)C=C2OC)[nH]c1C.Cl | 8.5
75 | CCCCCc1cc(/C=C2\N=C(c3ccc(Cc4ccc(OC)cc4)[nH]3)C=C2OC)[nH]c1C.Cl | 2.3
76 | COC1=CC2=N/C1=C\NCC/C=C/CCCCCCCCc1ccc2[nH]1.Cl | 13
